High-throughput results deposited in PubChem by The Scripps Research Institute Molecular Screening Center.
A selection: hits, their analogues and other compounds. The true share with any hit is near 1.9%.
NPY-Y1 antag: antagonists of human neuropeptide Y receptor Y1; 200,000 compounds, 1% hits; inhibition, % at 3.6 µM; HEK293-CNG Y1 cells, membrane potential fluorescence; NPY at EC95, then isoproterenol; AID 1040; P25929;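 active = inhibition above the campaign mean inhibition of all tested compounds plus 3 SD, cut at about 20% in these data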;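 note: 0% = DMSO wells given NPY plus isoproterenol and 100% = isoproterenol alone without NPY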
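Material: HEK293 cells with Y1 receptor plus CNG channel; times: compound incubation 1 h at room temperature, readout 45 min post-stimulation; signal: fluorescence, membrane potential probe; read-out basis: fluorescence ratio normalized to % inhibition between controls; benchmarks: full-block control isoproterenol-only wells, zero-block control NPY plus isoproterenol wells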
NPY-Y2 PAM-ag: potentiates or activates human NPY-Y2 receptor; cells expressing NPY-Y2, potentiator/agonist read-out; activation, % at 3.6 µM; 220,000 compounds, 0.45% hits; AID 1359; in the data active = activation above about 27%;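 note: cells stimulated with NPY near EC25 plus isoproterenol at EC100; 0% = vehicle plus submaximal agonist and 100% = vehicle plus saturating agonist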
Target sequence (P49146 whole entry, looked up): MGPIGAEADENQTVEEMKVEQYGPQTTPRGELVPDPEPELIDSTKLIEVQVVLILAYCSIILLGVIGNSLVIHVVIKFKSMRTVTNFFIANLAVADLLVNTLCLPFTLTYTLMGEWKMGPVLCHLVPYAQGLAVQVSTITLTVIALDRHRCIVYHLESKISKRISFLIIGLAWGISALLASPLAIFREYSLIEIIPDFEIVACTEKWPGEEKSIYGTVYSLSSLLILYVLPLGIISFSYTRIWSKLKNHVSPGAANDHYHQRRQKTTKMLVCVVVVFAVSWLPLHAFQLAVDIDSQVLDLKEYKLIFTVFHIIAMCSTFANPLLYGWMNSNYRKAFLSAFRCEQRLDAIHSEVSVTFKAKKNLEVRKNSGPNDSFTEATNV
NPY-Y1 PAM-ag: human NPY-Y1 potentiation or agonism, primary screen | P25929 | NPY-Y1 expressing cells, potentiator/agonist activation | 220,000 compounds, 0.37% hits | activation, % at 3.6 µM; in the data active = activation above about 33%, passing the limit was not always enough;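 note: cells stimulated with NPY at EC10 then isoproterenol at EC100; 0% = low agonist plus stimulus and 100% = saturating agonist plus stimulus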
NPY-Y2 antag: blocks the human neuropeptide Y Y2 receptor. NPY-Y2 expressing cells, antagonist mode. inhibition, % at 2.7 µM. 140,000 compounds, 0.99% hits. AID 793; in the data active = inhibition above about 17%;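 note: 0% = vehicle with agonist challenge and 100% = reference antagonist with challenge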
NPY1 antag ctr: human NPY-Y1 antagonism in NPY-Y2 counter-screen; cell-based NPY-Y1 antagonism counterscreen; inhibition, % at 3.6 µM; shares compounds with NPY-Y2 antag; 710 compounds, 19% hits; AID 1256; in the data active = inhibition above about 20%;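 note: cells challenged with NPY then isoproterenol with cAMP sensed through a CNG channel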
NPY-Y2 ant conf: confirmation of human neuropeptide Y receptor Y2 antagonists | shares compounds with NPY-Y2 antag | HEK293 NPY-Y2 CNG channel, membrane potential fluorescence | inhibition, % at 2.8 µM | 710 compounds, 32% hits | AID 1257;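 active = mean inhibition of triplicate wells above the hit cutoff set in the primary screen, cut at about 17% in these data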;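 note: 0% = DMSO with NPY challenge and 100% = BIIE0246 high control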
* hit, by the source's call; x = no result given.

SMILES	NPY-Y1 antag	NPY-Y2 PAM-ag	NPY-Y1 PAM-ag	NPY-Y2 antag	NPY1 antag ctr	NPY-Y2 ant conf
CC1=C(C(=O)OC(C)C)C(c2cccs2)NC(=S)N1 (stereo not given)	7	2	-26	0	x	x
CCOC(=O)CC(NC(=O)C1c2ccccc2Oc2ccccc21)c1ccccc1Cl (stereo not given)	3	8	-21	18*	12	7
CCCSc1cc(=O)n(-c2ccccc2)nc1C(=O)OCC	3	7	-8	19*	2	1
Cc1nc2c(O)cccc2cc1CO	x	1	10	x	x	x
CCSc1nnc(NC(=O)COc2ccc(Cl)cc2)s1	3	3	6	x	x	x
Cc1nc(N2CCC(C)CC2)c2oc3ccccc3c2n1	19	-43	-20	19*	16	36*
Cn1c(=O)c2ncn(CC(=O)N/N=C/c3ccco3)c2n(C)c1=O	-1	9	10	2	x	x
N=c1n(Cc2ccccc2)c2ccccc2n1Cc1ccccc1	17	30	-1	23*	13	13
OC(CNCc1ccc(F)cc1)(c1ccccc1)c1ccc(F)cc1 (stereo not given)	9	-1	-8	9	x	x
COc1ccc(-c2nnc(OCc3nc4ccccc4n3C)c3ccccc23)cc1	8	-7	-1	10	x	x
CC(C)Cn1c(/C=C/c2ccccc2)nc2ccccc21	9	-18	-35	18*	13	16
Nn1c(Cc2cccc3ccccc23)nnc1SCc1c(Cl)cccc1Cl	2	-23	-29	20*	17	41*
O=C(NC(c1ccccc1)c1ccccc1)C1(c2cccs2)CCOCC1	15	-3	5	18*	6	5
NC(=O)CSc1nnc(-c2cccs2)n1Cc1ccco1	x	-8	9	x	x	x
Cc1ccc(S(=O)(=O)N(C)C)cc1NC(=O)COC(=O)c1ccc(Cl)cc1	-2	-4	10	x	x	x
O=C(Nc1ccccc1Cl)C1C2CCC3C(CCC21)C3(Cl)Cl (stereo not given)	20	2	-33	18*	12	10
COc1cc(C(=O)NCc2nnc(SCC(=O)N3CCOCC3)o2)cc(OC)c1OC	2	1	-2	x	x	x
O=C(NC1CCCCC1)c1cnn2c(C(F)(F)F)cc(-c3ccco3)nc12	13	5	-25	19*	10	3
O=C(CN1CCCC1)N1CCCc2c1c(=O)oc1ccc(OCc3ccccc3)cc21	17	-11	-39	19*	23*	28*
COc1ccc(CNC(=O)N[C@H](C(=O)O)C(C)C)cc1OC	x	-5	4	x	x	x
CCC(CO)NS(=O)(=O)c1cc(-c2nn(C)c(=O)c3ccccc23)ccc1C (stereo not given)	8	4	10	x	x	x
COCn1ccnc1C(O)(c1ccc(OC)cc1)c1ccc(OC)cc1	-2	-3	-4	2	x	x
C/C(=N\Nc1ccc([N+](=O)[O-])cc1)c1ccc(N2CCOCC2)cc1	x	19	22	x	x	x
N=c1c2c(ncn1Cc1ccco1)Oc1c(ccc3ccccc13)C2c1ccccc1 (stereo not given)	14	-7	-63	19*	14	12
Cc1ccc(/C=C/C(=O)N2CCc3ccccc3C2)cc1	17	-20	-11	24*	12	13
SMILES	NPY-Y1 antag	NPY-Y2 PAM-ag	NPY-Y1 PAM-ag	NPY-Y2 antag	NPY1 antag ctr	NPY-Y2 ant conf
CCOCCCNC(=S)N1CCN(Cc2ccc3c(c2)OCO3)CC1	2	-4	0	x	x	x
Cn1nc(Oc2ncc(C(F)(F)F)cc2Cl)cc1C(F)(F)F	15	1	1	x	x	x
O=C(Cc1ccc([N+](=O)[O-])cc1)Nc1ccc(Cl)cc1	-4	-3	9	x	x	x
Fc1ccc(C(c2nnnn2Cc2cccs2)N2CCN(c3ccccc3)CC2)cc1 (stereo not given)	9	-4	-60	19*	14	5
CCOC(=O)c1c(-c2ccc(C)o2)csc1NC(=O)COC(=O)c1cccs1	4	-4	-26	20*	5	2
O=C(COc1ccc2ccccc2c1)NCCNC(=O)COc1ccc2ccccc2c1	6	2	-2	4	x	x
COc1ccc(C2(CNC(=O)c3cccc([N+](=O)[O-])c3)CCOCC2)cc1	-4	-3	-26	17*	-1	3
O=C(NC1CCCCC1)C(c1cccnc1)N(CCc1ccccc1)C(=O)Cc1cccs1 (stereo not given)	5	-1	-24	22*	19	12
CCOC(=O)c1c(NC(=O)C2C3C=CC(CC3)C2C(=O)O)sc(C)c1C (stereo not given)	2	14	18	18*	0	3
CCc1ccc(/C=N/NC(=S)NCCc2ccccc2)cc1	19	-13	-4	33*	28*	30*
O=C(COC(=O)/C=C/c1cccc(Cl)c1)Nc1ccccc1-c1ccccc1	7	-1	-13	19*	21*	30*
Cc1cccc(NC(=O)c2sc(Cl)nc2C)c1C	-3	1	2	18*	-1	2
CCCCCc1cccnc1	x	10	12	x	x	x
O=C1c2ccccc2C(=O)c2c(Nc3ccc(CCO)cc3)ccc(O)c21	x	117*	121*	x	x	x
CCN(CC(=O)NCc1ccc(Cl)cc1)C(=O)c1ccc(S(=O)(=O)N(C)C)cc1	1	8	0	x	x	x
C#CCOCCOCCOCCNc1nc(N2CCN(C(=O)Cn3cc(CCCN=C(N)N)nn3)CC2)nc(N2CCN(C(=O)[C@H]([C@@H](C)CC)n3cc(CCCN=C(N)N)nn3)CC2)n1	-3	7	13	-4	x	x
Cc1cc(C(F)F)nn1CC(=O)NCc1ccc(Cl)cc1Cl	9	15	6	17*	-1	1
COc1ccc(C(=O)C2CCCN(C(=O)c3cc(C)nc(C)n3)C2)cc1OC (stereo not given)	-5	6	13	x	x	x
COc1ccc(-n2nc(C(=O)Nc3ccc4c(c3)OCO4)c3ccccc3c2=O)cc1	0	-7	-9	23*	12	21*
CN(C)C(CNC(=O)c1ccc2c(=O)n(-c3ccccc3F)c(=S)[nH]c2c1)Cc1ccccc1 (stereo not given)	2	3	5	x	x	x
Cc1cccc(N2CCN(C(=O)C(Cc3ccccc3)n3cccc3)CC2)c1C (stereo not given)	17	-12	-36	26*	13	13
O=C(Cn1nc(-c2ccccc2)nc1-c1ccccc1)OC1CCCCC1	8	-21	-25	19*	8	6
COc1ccc(-c2[nH]nc3c2C(c2ccoc2)C(C#N)=C(N)O3)cc1 (stereo not given)	-2	-5	-7	3	x	x
O=C(Cc1ccccc1)Nn1cnc2ccccc21	3	-7	3	25*	2	0
COc1ccc(S(N)(=O)=O)cc1C(=O)NCCCN1CCN(c2ccc(C)cc2)CC1	-4	-20	25	0	x	x
CCC(=O)N(Cc1c(C)nn(-c2ccccc2)c1Cl)c1ccc(Cl)cc1	29*	-11	-14	19*	x	x
